According to ChEMBL document CHEMBL1255541, “Novel indoline-1- or 3,4-dihydroquinoline-1(2H)-substituted carbothiohydrazides as TPO receptor agonists” (Bioorg Med Chem Lett, 2010):

Key:
[1] = AUC (0 to t) in rat at 5 mg/kg, po; type: ADME, organism-based; design: dose 5 mg/kg, route oral; conditions: plasma
Procedure, shortened: (§1)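 Test substances given as ethanolamine salts, orally at 5 mg/kg to rats. Plasma concentration–time profiles were used to derive apparent total plasma clearance (CLz/F), half-life, AUC0–t and peak plasma concentration (Cmax). Values are reported as mean ± spread.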

Thrombopoietin receptor = biological target: T1, Thrombopoietin receptor (Homo sapiens, UniProt P40238); assay: Agonist activity at human TPOR expressed
T1 sequence (P40238 whole entry): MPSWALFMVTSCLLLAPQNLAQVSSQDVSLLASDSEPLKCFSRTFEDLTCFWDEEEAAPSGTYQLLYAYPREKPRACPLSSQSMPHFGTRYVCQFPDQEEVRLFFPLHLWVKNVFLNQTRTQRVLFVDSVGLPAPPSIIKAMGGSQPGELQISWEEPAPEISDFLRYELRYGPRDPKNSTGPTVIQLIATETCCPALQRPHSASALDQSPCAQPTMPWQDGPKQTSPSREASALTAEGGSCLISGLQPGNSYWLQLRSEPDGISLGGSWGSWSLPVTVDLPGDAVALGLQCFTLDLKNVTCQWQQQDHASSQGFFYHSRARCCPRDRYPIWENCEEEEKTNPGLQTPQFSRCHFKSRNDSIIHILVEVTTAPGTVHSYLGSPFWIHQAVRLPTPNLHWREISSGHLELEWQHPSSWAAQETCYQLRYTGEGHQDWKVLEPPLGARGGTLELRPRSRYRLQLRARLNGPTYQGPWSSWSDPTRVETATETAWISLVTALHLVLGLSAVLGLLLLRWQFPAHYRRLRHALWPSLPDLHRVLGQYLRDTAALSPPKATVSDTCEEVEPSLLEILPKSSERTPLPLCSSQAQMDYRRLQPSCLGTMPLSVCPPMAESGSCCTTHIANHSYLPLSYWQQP

[2] = Apparent total plasma clearance in rat at 5 mg/kg, po; type: ADME, organism-based; design: dose 5 mg/kg, route oral; conditions: read-out: CLt/F (converted); procedure, shortened: as §1
[3] = Cmax in rat at 5 mg/kg, po; type: ADME, organism-based; design: dose 5 mg/kg, route oral; conditions: in vivo; procedure, shortened: as §1
[4] = Half life in rat at 5 mg/kg, po; type: ADME, organism-based; design: dose 5 mg/kg, route oral; conditions: in vivo; procedure, shortened: as §1
[5] = biological target: T2, Thrombopoietin receptor (Homo sapiens) (UniProt P40238); assay: Agonist activity at human TPOR expressed in mouse BaF3 cells at 150 nM
T2 sequence (whole entry): T1 sequence (P40238 whole entry)

[6] = biological target: T2, Thrombopoietin receptor (Homo sapiens); assay: Agonist activity at human TPOR expressed in mouse BaF3 cells at 300 nM

EC50 (Thrombopoietin receptor) | % activity vs 10 ng/ml TPO [5] | % activity vs 10 ng/ml TPO [6] | SMILES | other results
42 nM |  |  | CC1=NN(c2ccc(C)c(C)c2)C(=O)/C1=C(/C)NNC(=O)N1CCc2cc(C(=O)O)ccc21 | AUC(0-t) [1]: 923 ng·h/mL; CL/F [2]: 113 mL/min/kg; Cmax [3]: 859 ng/mL; half-life [4]: 112 min
64 nM |  |  | CC1=NN(c2ccc(C)c(C)c2)C(=O)/C1=C(/C)NNC(=S)N1CCCc2cc(C(=O)O)ccc21 | 
 | 14.3% | 75.8% | C/C(NNC(=S)N1CCc2cc(C(=O)O)ccc21)=C1/C(=O)N(c2ccc3c(c2)CCC3)c2ccccc21 | 
22 nM |  |  | CNC(=O)c1ccc2c(c1)CCN2C(=S)NN/C(C)=C1\C(=O)N(c2ccc(C)c(C)c2)N=C1C | 
 | 47.3% | 101% | C/C(NNC(=S)N1CCCc2cc(C(=O)O)ccc21)=C1/C(=O)N(c2ccc(C)cc2)c2ccccc21 | 
 | 72.4% | 138% | C/C(NNC(=S)N1CCc2cc(C(=O)O)ccc21)=C1/C(=O)N(c2ccc(C)c(C)c2)c2ccccc21 | 
26 nM |  |  | CCNC(=O)c1ccc2c(c1)CCN2C(=S)NN/C(C)=C1\C(=O)N(c2ccc(C)c(C)c2)N=C1C | 
 | 78.1% | 122% | C/C(NNC(=S)N1CCc2cc(C(=O)O)ccc21)=C1/C(=O)N(c2ccc(C)cc2)c2ccc(F)cc21 | 
6 nM |  |  | CC1=NN(c2ccc(C)c(C)c2)C(=O)/C1=C(/C)NNC(=S)N1CCc2cc(C(=O)O)ccc21 | 
35 nM |  |  | CC1=NN(c2ccc3c(c2)CCC3)C(=O)/C1=C(/C)NNC(=S)N1CCCc2cc(C(=O)O)ccc21 | 
3 nM |  |  | CC1=NN(c2ccc3c(c2)CCC3)C(=O)/C1=C(/C)NNC(=S)N1CCc2cc(C(=O)O)ccc21 | 
 | 47.8% | 107% | C/C(NNC(=S)N1CCc2cc(C(=O)O)ccc21)=C1/C(=O)N(c2ccc(C)cc2)c2ccccc21 | 
 | 30.9% | 33.4% | C/C(NNC(=S)N1CCCc2cc(C(=O)O)ccc21)=C1/C(=O)N(c2ccc(C)c(C)c2)c2ccccc21 | 
 | 3.2% | 10.6% | C/C(NNC(=S)N1CCc2cc(C(=O)O)ccc21)=C1/C(=O)N(c2ccc3c(c2)CCC3)c2ccc(F)cc21 | 
46 nM |  |  | CC1=NN(c2ccc3c(c2)CCC3)C(=O)/C1=C(/C)NNC(=O)N1CCc2cc(C(=O)O)ccc21 | AUC(0-t) [1]: 4460 ng·h/mL; CL/F [2]: 20.5 mL/min/kg; Cmax [3]: 3550 ng/mL; half-life [4]: 88.8 min
31 nM |  |  | CC1=NN(c2ccc(C)c(C)c2)C(=O)/C1=C(/C)NNC(=S)N1CCc2cc(C(=O)N3CCOCC3)ccc21 | 
